# Test system: Fibroblast
# Test: Multiplex assay against human fibroblast
# Type: toxicity, cell-based
# Outline: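 Values for tubulin, mitochondrial-mass and membrane-permeability phenotypes are per cents of cells with healthy nuclei. These cells were identified by CellPathfinder machine-learning gating of live cells that had been stained at seeding with Hoechst33342, BioTracker Green Microtubule Cytoskeleton Dye, MitoTracker Red and Annexin V Alexa Fluor 680 and imaged on a CQ1 microscope at 37°C and 5% CO2 after compound addition. The gating first set Hoechst high-intensity objects apart from normal cells, then split normal cells into healthy, pyknosed or fragmented nuclei, and pyknosed cells into mitotic or apoptotic.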
# [1] = 12 h, 1 µM, compound concentration 1 uM, replicate 1
# [2] = 12 h, 1 µM, compound concentration 1 uM, replicate 2
# [3] = 12 h, 10 µM, compound concentration 10 uM, replicate 1
# [4] = 12 h, 10 µM, compound concentration 10 uM, replicate 2
# [5] = 24 h, 1 µM, compound concentration 1 uM, replicate 1
# [6] = 24 h, 1 µM, compound concentration 1 uM, replicate 2
# [7] = 24 h, 10 µM, compound concentration 10 uM, replicate 1
# [8] = 24 h, 10 µM, compound concentration 10 uM, replicate 2
# [9] = 48 h, 1 µM, compound concentration 1 uM, replicate 1
# [10] = 48 h, 1 µM, compound concentration 1 uM, replicate 2
# [11] = 48 h, 10 µM, compound concentration 10 uM, replicate 1
# [12] = 48 h, 10 µM, compound concentration 10 uM, replicate 2
structure (smiles),measurement,setting,value
COc1ccc2c(c1OCc1ccccc1)C[C@@H](C(=O)O)N(C(=O)C(c1ccccc1)c1ccccc1)C2 [OLODANRIGAN],Population Apoptotic (%),[1],46%
same,Population Fragmented Nuclei (%),[1],17%
same,Population Healthy Nuclei (%),[1],63%
same,Population Hoechst High Intensity Objects (%),[1],7%
same,Population Membrane Permeable-Phenotype (%),[1],1%
same,Population Mitochondria Different-Phenotype (%),[1],2%
same,Population Mitotic Cells (%),[1],53%
same,Population Normal (%),[1],92%
same,Population Pyknosed Nuclei (%),[1],19%
same,Population Tubulin-Different-Phenotype (%),[1],29%
same,Total Cell Count,[1],157
same,Population Apoptotic (%),[2],38%
same,Population Fragmented Nuclei (%),[2],21%
same,Population Healthy Nuclei (%),[2],50%
same,Population Hoechst High Intensity Objects (%),[2],1%
same,Population Membrane Permeable-Phenotype (%),[2],9%
same,Population Mitochondria Different-Phenotype (%),[2],5%
same,Population Mitotic Cells (%),[2],61%
same,Population Normal (%),[2],98%
same,Population Pyknosed Nuclei (%),[2],27%
same,Population Tubulin-Different-Phenotype (%),[2],57%
same,Total Cell Count,[2],154
same,Population Apoptotic (%),[3],31%
same,Population Fragmented Nuclei (%),[3],11%
same,Population Healthy Nuclei (%),[3],65%
same,Population Hoechst High Intensity Objects (%),[3],0%
same,Population Membrane Permeable-Phenotype (%),[3],1%
same,Population Mitochondria Different-Phenotype (%),[3],7%
same,Population Mitotic Cells (%),[3],68%
same,Population Normal (%),[3],99%
same,Population Pyknosed Nuclei (%),[3],23%
same,Population Tubulin-Different-Phenotype (%),[3],28%
same,Total Cell Count,[3],140
same,Population Apoptotic (%),[4],34%
same,Population Fragmented Nuclei (%),[4],18%
same,Population Healthy Nuclei (%),[4],54%
same,Population Hoechst High Intensity Objects (%),[4],5%
same,Population Membrane Permeable-Phenotype (%),[4],6%
same,Population Mitotic Cells (%),[4],65%
same,Population Normal (%),[4],94%
same,Population Pyknosed Nuclei (%),[4],26%
same,Population Tubulin-Different-Phenotype (%),[4],46%
same,Total Cell Count,[4],162
same,Population Apoptotic (%),[5],65%
same,Population Fragmented Nuclei (%),[5],18%
same,Population Healthy Nuclei (%),[5],66%
same,Population Hoechst High Intensity Objects (%),[5],6%
same,Population Membrane Permeable-Phenotype (%),[5],0%
same,Population Mitochondria Different-Phenotype (%),[5],1%
same,Population Mitotic Cells (%),[5],34%
same,Population Normal (%),[5],93%
same,Population Pyknosed Nuclei (%),[5],15%
same,Population Tubulin-Different-Phenotype (%),[5],26%
same,Total Cell Count,[5],159
same,Population Apoptotic (%),[6],38%
same,Population Fragmented Nuclei (%),[6],21%
same,Population Healthy Nuclei (%),[6],53%
same,Population Hoechst High Intensity Objects (%),[6],2%
same,Population Membrane Permeable-Phenotype (%),[6],9%
same,Population Mitochondria Different-Phenotype (%),[6],7%
same,Population Mitotic Cells (%),[6],61%
same,Population Normal (%),[6],97%
same,Population Pyknosed Nuclei (%),[6],25%
same,Population Tubulin-Different-Phenotype (%),[6],46%
same,Total Cell Count,[6],146
same,Population Apoptotic (%),[7],53%
same,Population Fragmented Nuclei (%),[7],10%
same,Population Healthy Nuclei (%),[7],68%
same,Population Hoechst High Intensity Objects (%),[7],2%
same,Population Membrane Permeable-Phenotype (%),[7],1%
same,Population Mitochondria Different-Phenotype (%),[7],3%
same,Population Mitotic Cells (%),[7],46%
same,Population Normal (%),[7],97%
same,Population Pyknosed Nuclei (%),[7],21%
same,Population Tubulin-Different-Phenotype (%),[7],21%
same,Total Cell Count,[7],136
same,Population Apoptotic (%),[8],58%
same,Population Fragmented Nuclei (%),[8],17%
same,Population Healthy Nuclei (%),[8],62%
same,Population Hoechst High Intensity Objects (%),[8],3%
same,Population Membrane Permeable-Phenotype (%),[8],4%
same,Population Mitochondria Different-Phenotype (%),[8],4%
same,Population Mitotic Cells (%),[8],41%
same,Population Normal (%),[8],96%
same,Population Pyknosed Nuclei (%),[8],19%
same,Population Tubulin-Different-Phenotype (%),[8],50%
same,Total Cell Count,[8],153
same,Population Apoptotic (%),[9],42%
same,Population Fragmented Nuclei (%),[9],27%
same,Population Healthy Nuclei (%),[9],58%
same,Population Hoechst High Intensity Objects (%),[9],3%
same,Population Membrane Permeable-Phenotype (%),[9],0%
same,Population Mitochondria Different-Phenotype (%),[9],2%
same,Population Mitotic Cells (%),[9],57%
same,Population Normal (%),[9],96%
same,Population Pyknosed Nuclei (%),[9],14%
same,Population Tubulin-Different-Phenotype (%),[9],20%
same,Total Cell Count,[9],154
same,Population Apoptotic (%),[10],41%
same,Population Fragmented Nuclei (%),[10],31%
same,Population Healthy Nuclei (%),[10],52%
same,Population Hoechst High Intensity Objects (%),[10],1%
same,Population Membrane Permeable-Phenotype (%),[10],1%
same,Population Mitochondria Different-Phenotype (%),[10],4%
same,Population Mitotic Cells (%),[10],58%
same,Population Normal (%),[10],98%
same,Population Pyknosed Nuclei (%),[10],15%
same,Population Tubulin-Different-Phenotype (%),[10],40%
same,Total Cell Count,[10],156
same,Population Apoptotic (%),[11],57%
same,Population Fragmented Nuclei (%),[11],15%
same,Population Healthy Nuclei (%),[11],69%
same,Population Hoechst High Intensity Objects (%),[11],5%
same,Population Membrane Permeable-Phenotype (%),[11],1%
same,Population Mitochondria Different-Phenotype (%),[11],5%
same,Population Mitotic Cells (%),[11],42%
same,Population Normal (%),[11],94%
same,Population Pyknosed Nuclei (%),[11],15%
same,Population Tubulin-Different-Phenotype (%),[11],27%
same,Total Cell Count,[11],146
same,Population Apoptotic (%),[12],61%
same,Population Fragmented Nuclei (%),[12],29%
same,Population Healthy Nuclei (%),[12],58%
same,Population Hoechst High Intensity Objects (%),[12],7%
same,Population Membrane Permeable-Phenotype (%),[12],3%
same,Population Mitotic Cells (%),[12],38%
same,Population Normal (%),[12],92%
same,Population Pyknosed Nuclei (%),[12],12%
same,Population Tubulin-Different-Phenotype (%),[12],45%
same,Total Cell Count,[12],163
